The nature of assay [1]: Antitumor activity against mouse B16 melanoma cells, calculated as average change in body weight from onset to termination of therapy. It counts as functional. The gist of the method: (§1)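 Tumor-bearing mice in groups of five, dosed i.p. daily for 6 days from 24 h post-implantation with suspensions in Tween 80/isotonic saline at 10-150 mg/kg per day; vehicle controls run alongside. Mice weighed during the experiment. Average percent body-weight change from onset to termination of therapy was taken as the toxicity index, reported at the optimal-survival dose.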

The species named for assay [2] is Mus musculus. Description: Antitumor activity against L1210 leukemia cells in mice calculated as average change in body weight from onset to termination of therapy. It counts as functional. The gist of the method: as §1
Assay [3] is filed under the species Mus musculus. Description: Antitumor activity against L1210 leukemia cells in mice (activity expressed as average survival time of treated/control animals x 100). It counts as functional. The essentials:
(§2)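 Compound given ip as a fine suspension (homogenized in drops of 20% aqueous Tween 80, made to volume with isotonic saline) at 10-150 mg/kg per day, once daily for 6 consecutive days starting 24 h after implantation. Vehicle-injected tumor-bearing controls were included. Read-out was survival time; body-weight change over therapy was the toxicity indicator.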

The nature of assay [4]: Antitumor activity against B16 melanoma cells in mice, activity is expressed as average survival time of treated/control animals x 100. It counts as functional, Mus musculus. The essentials:
as §2

The test system of a further assay is L1210. Description: Antitumor activity against L1210 leukemia cells in mice, activity is expressed as optimal effective dose. It counts as functional, Mus musculus. The gist of the method:
(§3)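 Transplanted tumor in mice, given i.p. once daily for 6 consecutive days starting 24 h after implantation. Doses span 10-150 mg/kg per day as fine suspensions homogenized in a few drops of 20% aqueous Tween 80 and made up with isotonic saline. Groups of five; vehicle-injected tumor-bearing controls. %T/C = mean survival time treated/control × 100. Value is the daily dose giving maximum %T/C.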

The species entered for assay [5] is Mus musculus. Description: Antitumor activity against B16 melanoma cells in mice. Activity is expressed as optimal effective dose. It counts as functional. The gist of the method:
as §3

Assay [6] is filed under the species Mus musculus. The experiment in a line: Antitumor activity against B16 melanoma cells in mice, activity is expressed as optimal effective dose. It counts as functional. The essentials:
as §3

The species named for assay [7] is Mus musculus. Description: Antitumor activity against L1210 leukemia cells in mice, activity is expressed as optimal effective dose. It counts as functional. The essentials: as §3
The species entered for assay [8] is Mus musculus. Description: Antitumor activity against L1210 leukemia cells in mice, activity is expressed as average survival time of treated/control animals x 100. It counts as functional. The essentials: as §2
The species named for assay [9] is Mus musculus. Description: Antitumor activity against B16 melanoma cells in mice, activity is expressed as optimal effective dose. It counts as functional. The gist of the method:
as §3

The source of these data is ChEMBL document CHEMBL1123555, “1,2-Bis(sulfonyl)hydrazines. 3. Effects of structural modification on antineoplastic activity” (1987).

Consider `CN(NS(=O)(=O)c1ccc(Cl)cc1)S(C)(=O)=O`, for which the Weight change in assay [1] is -8.7%; in the assay filed under Mus musculus [2], -9.4%. Further, the T/C (commonly the result in the treated group divided by that in the control group, in per cent) was found to be 214% in the assay filed under Mus musculus [3] and 219% in assay [4]. Further, the Dose in the assay with L1210 and in the assay listed under Mus musculus [5] was 60 mg/kg throughout.
Take `CN(NS(=O)(=O)c1ccc(Br)cc1)S(=O)(=O)c1ccc(Br)cc1`: the Dose came out at 50 mg/kg in the assay filed under Mus musculus [6] and 150 mg/kg in the assay listed under Mus musculus [7]. The Weight change in [1] was -3.8%; in the assay listed under Mus musculus [2], 1.7%. This molecule registered a T/C in assay [4] of 160%.
As for `CN(NS(C)(=O)=O)S(=O)(=O)c1ccc(Br)cc1`, the Dose in the assay listed under Mus musculus [6] worked out at 20 mg/kg. For the same molecule, in [1], the Weight change is reported as 4.2%. The T/C in [4] is 225%.
As to `CN(NS(=O)(=O)c1ccc2ccccc2c1)S(=O)(=O)c1ccc(Br)cc1`, the Dose in the assay filed under Mus musculus [6] is 200 mg/kg; in the assay listed under Mus musculus [7], 100 mg/kg. Besides, the Weight change in [1] was 3.7%; in the assay listed under Mus musculus [2], 18.3%. This molecule also returned a T/C in the assay filed under Mus musculus [3] of 123%.
Regarding `CN(NS(=O)(=O)/C=C/c1ccccc1)S(=O)(=O)c1ccc(Br)cc1`, in the assay filed under Mus musculus [6], the Dose amounted to 100 mg/kg. For the same molecule, in assay [1], the Weight change was 0.7%.
As for `CN(NS(=O)(=O)c1ccc(Br)cc1)S(C)(=O)=O`, the Dose in the assay listed under Mus musculus [6] amounted to 100 mg/kg; in the assay filed under Mus musculus [7], 40 mg/kg. The Weight change in assay [1] was -11.4%; in the assay listed under Mus musculus [2] it was 6.3%. The T/C in the assay filed under Mus musculus [3] came out at 191%; in assay [4], 235%.
In the case of `Cc1ccc(S(=O)(=O)NN(C)S(C)(=O)=O)cc1`, the results for the Weight change (in [1]; in the assay listed under Mus musculus [2]) were -8.6% and -12.3%, respectively. Moreover, the results for the T/C (in the assay listed under Mus musculus [3]; in assay [4]) were 186% and 256%, respectively. In addition, the Dose in the assay with L1210 worked out at 40 mg/kg; in the assay listed under Mus musculus [5] it was 60 mg/kg.
On to `CCS(=O)(=O)NN(C)S(=O)(=O)c1ccc(Br)cc1`, for which the Dose in the assay filed under Mus musculus [6] is 30 mg/kg. The Weight change in assay [1] is recorded as 4.5%. Moreover, in assay [4], the T/C amounted to 190%.
On to `CN(NS(=O)(=O)/C=C/c1ccccc1)S(=O)(=O)/C=C/c1ccccc1`, for which the Dose in the assay listed under Mus musculus [6] came out at 50 mg/kg. For the same molecule, in assay [1], the Weight change is given as 2%.
In the case of `COc1ccc(S(=O)(=O)NN(C)S(C)(=O)=O)cc1`, the Dose in the assay listed under Mus musculus [6] and in the assay on L1210 was 60 mg/kg throughout. Moreover, the values for the Weight change (in assay [1]; in the assay listed under Mus musculus [2]) were -11.9% and -13.7%, respectively. The figures for the T/C (in the assay filed under Mus musculus [3]; in assay [4]) were 221% and 233%, respectively.
Turning to `CN(NS(=O)(=O)c1ccc(Cl)cc1)S(=O)(=O)c1ccc(Br)cc1`, in the assay listed under Mus musculus [6], the Dose was 200 mg/kg. In assay [1], the Weight change was 2%.
For the molecule `COc1ccc(S(=O)(=O)NN(C)S(=O)(=O)c2ccc(Br)cc2)cc1`, the Dose in the assay filed under Mus musculus [6] and in the assay filed under Mus musculus [7] was 100 mg/kg in each case. In addition, the Weight change was 1.3% in [1] and 7.8% in the assay listed under Mus musculus [2].
On to `COc1ccc(S(=O)(=O)N(CCCl)NS(C)(=O)=O)cc1`, for which the values for the T/C (in the assay filed under Mus musculus [8]; in assay [4]) were 214% and 184%, respectively. Besides, the Weight change is 3.8% in assay [1] and -10.9% in the assay listed under Mus musculus [2]. In addition, the Dose in the assay filed under Mus musculus [5] and in the assay filed under Mus musculus [7] was 10 mg/kg in each case.
The molecule `COc1ccc(S(=O)(=O)N(C)NS(=O)(=O)c2ccccc2[N+](=O)[O-])cc1` came in with a Dose in the assay listed under Mus musculus [6] of 150 mg/kg. The Weight change in assay [1] was 1.5%. Also, the T/C in assay [4] amounted to 158%.
Regarding `CN(NS(=O)(=O)c1ccc(Br)cc1)S(=O)(=O)Cc1ccccc1`, the Dose in the assay filed under Mus musculus [6] is 50 mg/kg. Moreover, in assay [1], the Weight change is on record as 4.7%.
In the case of `CN(NS(C)(=O)=O)S(C)(=O)=O`, the Dose in the assay listed under Mus musculus [6] came to 50 mg/kg; in the assay filed under Mus musculus [7], 25 mg/kg. Also, the Weight change in [1] was -7.9%; in the assay filed under Mus musculus [2] it was -15.3%. The T/C in the assay filed under Mus musculus [3] is given as 340%; in [4], 278%.
In the assay filed under Mus musculus [7], `Cc1ccc(S(=O)(=O)NN(C)S(=O)(=O)c2ccc(Br)cc2)cc1` displayed a Dose of 100 mg/kg.
With `COc1ccc(S(=O)(=O)N(CCCl)NS(=O)(=O)c2ccccc2)cc1`, the Weight change was -2.8% in assay [1] and 4.8% in the assay filed under Mus musculus [2]. Besides, the results for the T/C (in the assay listed under Mus musculus [3]; in assay [4]) were 136% and 138%, respectively. Besides, the figures for the Dose in the assay listed under Mus musculus [5] and in the assay listed under Mus musculus [7] were 12.5 mg/kg and 10 mg/kg, respectively.
With `Cc1ccc(S(=O)(=O)N(C)NS(=O)(=O)c2ccc(Br)cc2)cc1`, the Weight change in [1] is -5.1%; in the assay listed under Mus musculus [2] it was 5.6%. For the same molecule, the Dose in the assay filed under Mus musculus [5] turned out to be 150 mg/kg; in the assay listed under Mus musculus [7], 50 mg/kg.
With `COc1ccc(S(=O)(=O)N(C)NS(=O)(=O)c2ccc(Br)cc2)cc1`, the values for the Weight change (in [1]; in the assay filed under Mus musculus [2]) were -0.1% and 3.4%, respectively. In addition, the Dose in the assay listed under Mus musculus [5] and in the assay filed under Mus musculus [7] was 100 mg/kg in each case.
`Cc1ccc(S(=O)(=O)N(C)NS(=O)(=O)Cc2ccccc2)cc1`: the Dose in the assay listed under Mus musculus [6] and in the assay with L1210 was 50 mg/kg in each case. Moreover, the Weight change in [1] was -2.4%. The molecule also displayed a T/C in assay [4] of 172%.
`COc1ccc(S(=O)(=O)NN(C)S(=O)(=O)c2ccc(Cl)cc2)cc1`: the Weight change is on record as 1% in [1] and -4.3% in the assay listed under Mus musculus [2]. The figures for the T/C (in the assay listed under Mus musculus [3]; in [4]) were 130% and 189%, respectively. The Dose with L1210 was 150 mg/kg; in the assay listed under Mus musculus [5] it was 50 mg/kg.
`CN(NS(=O)(=O)c1ccccc1)S(=O)(=O)c1ccc(Br)cc1`: the Weight change in assay [1] was 1.5%. The same molecule registered a T/C in assay [4] of 160%. In the assay listed under Mus musculus [9], this molecule showed a Dose of 100 mg/kg.
In the case of `CC(=O)Nc1ccc(S(=O)(=O)N(C)NS(=O)(=O)c2ccc(Br)cc2)cc1`, the Dose in the assay filed under Mus musculus [6] worked out at 150 mg/kg. Moreover, the Weight change in assay [1] was -5.7%.
Turning to `CN(NS(=O)(=O)c1ccc2ccccc2c1)S(=O)(=O)c1ccc2ccccc2c1`, the Dose was 100 mg/kg in the assay listed under Mus musculus [6] and 150 mg/kg in the assay listed under Mus musculus [7]. Further, the Weight change in [1] is 4.6%; in the assay listed under Mus musculus [2], -3.3%.
Take `COc1ccc(S(=O)(=O)N(C)NS(=O)(=O)Cc2ccccc2)cc1`: the results for the Weight change (in assay [1]; in the assay listed under Mus musculus [2]) were 2.1% and 1.5%, respectively. In addition, the figures for the T/C (in the assay filed under Mus musculus [3]; in [4]) were 153% and 160%, respectively. Besides, the Dose with L1210 and in the assay filed under Mus musculus [5] was 50 mg/kg each time.
